Most compounds without a hit are left out; they make up all but 2.8% or so of the library.
MC4R antag cAMP: antagonists of human melanocortin 4 receptor (MC4R); P32245; MC4R-expressing cells, MTII-stimulated cAMP, LANCE TR-FRET; inhibition, % at 6.5 µM; actives 0.48% (n = 360,000); AID 540295;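 active = inhibition above its plate's cutoff, the mean of tested wells on that plate plus 3 SD, cut at about 29% in these data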;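 also: 0% = Melanotan II alone and 100% = Melanotan II plus saturating MCL0020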
Target sequence (P32245 whole entry, looked up): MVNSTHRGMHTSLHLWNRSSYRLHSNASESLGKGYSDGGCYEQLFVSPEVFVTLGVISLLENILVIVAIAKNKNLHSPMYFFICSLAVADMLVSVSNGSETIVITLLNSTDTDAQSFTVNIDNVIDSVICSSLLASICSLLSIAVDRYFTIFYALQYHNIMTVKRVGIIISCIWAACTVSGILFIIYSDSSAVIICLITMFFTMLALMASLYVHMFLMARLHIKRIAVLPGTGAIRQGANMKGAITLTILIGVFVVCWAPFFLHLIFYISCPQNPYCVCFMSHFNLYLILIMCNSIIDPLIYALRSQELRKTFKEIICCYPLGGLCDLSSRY
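Assay system: U2OS-MC4R stable cell line; Also added: Melanotan II; Technique: Eu-cAMP/anti-cAMP TR-FRET, emission 671 nm; Times: 30-min compound, 1-h challenge, 1-h detection, room temperature.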
HTR2A ag: agonists of mouse serotonin 5-HT2A receptor (HTR2A). activation, % at 7.6 µM. actives 0.66% (n = 360,000). CHO-K1 mHTR2A beta-arrestin complementation, luminescence; percent of 30 µM serotonin response;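 active = activation above a run cutoff, the mean activation of all tested compounds plus 3 SD, cut at about 14% in these data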;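 also: 0% = plate median of compound wells and 100% = 30 µM serotonin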
EBI2 block: blocks human EBI2 receptor beta-arrestin signaling; P32249; EBI2 beta-arrestin recruitment, luminescence, 7a,25-OHC stimulated; inhibition, % at 5 µM; actives 0.81% (n = 360,000); in the data active = inhibition above about 38%;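 also: enzyme fragment complementation signal reports receptor beta-arrestin coupling in cells; 0% = agonist plus DMSO wells and 100% = wells without agonist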
MC4R barr agon: human MC4R agonism via beta-arrestin; U2OS MC4R beta-arrestin complementation, luminescence; percent of melanotan II response, DMSO zero; activation, % at 8.9 µM; actives 0.98% (n = 360,000); AID 540308;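 active = activation above a per-plate cutoff, the mean activation of sample wells on that plate plus 3 SD, cut at about 8% in these data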
EBI2 antag conf: confirmation of human EBI2 receptor antagonists; shares compounds with EBI2 block; EBI2 beta-arrestin luminescence, 7a,25-OHC antagonism; inhibition, % at 5 µM; actives 29% (n = 2,400); AID 651997;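 active = inhibition of at least 50%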
EBI2 agonist: counter-screen for EBI2 antagonists: EBI2 agonist activity. shares compounds with EBI2 block. EBI2-expressing cells, agonist mode, luminescence, 60 min; 0% vehicle, 100% 7α,25-dihydroxycholesterol control. activation, % at 5 µM. 2,400 tested, under 10 active;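 active = activation of at least 50%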
bGal counter: counter-screen for EBI2 antagonists: E. coli beta-galactosidase inhibition; shares compounds with EBI2 block; purified beta-galactosidase, luminescent Galacton Star, 15 min; inhibition, % at 5 µM; actives 1% (n = 2,400); AID 652176;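 active = replicate-average signal at least 3 plate SD below neutral wells, shown as high inhibition, flagging enzyme-inhibiting false positives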;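 also: 0% = DMSO wells with enzyme and 100% = wells lacking enzyme; higher means stronger loss of beta-gal luminescence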
Active calls of the source: *; . = not tested or not shown.

SMILES	MC4R antag cAMP	HTR2A ag	EBI2 block	MC4R barr agon	EBI2 antag conf	EBI2 agonist	bGal counter
CC(C)(C)OC(=O)N[C@@H](Cc1ccccc1)c1nnc(SCC(=O)O)o1	2	4	-4	-2	.	.	.
CCOc1ccc(NC(=S)Nc2cccnc2)cc1	5	3	58*	-2	24	-1	-10
CCCc1nc2c(C)cc(Br)cn2c1Cc1ccc(OC)cc1C	.	2	-5	.	.	.	.
Cc1ccccc1C(=O)N1CCC(C(=O)N(C)CCOc2ccccc2)CC1	1	-2	2	-3	.	.	.
COc1cccc(NC(=O)COC(=O)CCC2CCCC2)c1	-3	0	-7	-1	.	.	.
Cc1ccc(S(=O)(=O)N2CCN(C(=O)C3COc4ccccc4O3)CC2)cc1C (configuration not stated)	11	0	24	1	.	.	.
COc1ccc(C(=O)/C=C2/C(=O)Nc3ccccc32)cc1OC	-9	6	48*	-1	48	0	-12
NC(=O)Cc1ccc(C(=O)CSc2nnc(-c3ccncc3)n2C2CC2)s1	9	1	0	-1	.	.	.
O=C(Nc1cnn(Cc2ccc(F)cc2)c1)C(c1ccccc1)c1ccccc1	25	-3	73*	7	38	2	-1
COC(=O)C[C@@H]1C=C[C@H](NS(=O)(=O)c2cccc(F)c2)[C@@H](CO)O1	.	8	-6	.	.	.	.
COc1cc2nc(CN3CCN(S(=O)(=O)c4ccc(Br)cc4)CC3)[nH]c(=O)c2cc1OC	7	3	55*	-1	35	2	6
CCCCNC(=O)C[C@@H]1C[C@@]2(C(=O)OC)CCCCC=C2N(CCC2=CCCCC2)C1=O	.	0	7	.	.	.	.
O=C(O)COc1ccc(NC(=O)c2ccc3c(c2)C(=O)N(CC2CCCO2)C3=O)cc1 (configuration not stated)	-5	-3	-1	-3	.	.	.
Cc1ccc(S(=O)(=O)c2c(N)n(/N=C/c3ccco3)c3nc4ccccc4nc23)cc1	20	0	41*	-4	55*	2	2
COc1ccc(C(=O)/C=C/c2ccc(OC(=O)c3cc(OC)c(OC)c(OC)c3)cc2)cc1	6	0	45*	-1	10	1	8
O=C(CSc1nc(Nc2ccccc2)nc(N2CCOCC2)n1)Nc1ccc(Br)cc1F	13	-1	46*	-1	-2	-1	-12
OC(c1cccc(Cl)c1)c1ncc(-c2ccc(C(F)(F)F)cc2)[nH]1 (configuration not stated)	10	-2	16	1	.	.	.
CC(=O)CCc1ccc(Oc2nc(-c3cccnc3)nc3ccccc23)cc1	7	-1	54*	-2	25	1	3
O=C1C=C(c2cccc3c2oc2ccccc23)C[C@@H](c2ccc(F)cc2)C1	9	6	76*	1	56*	0	-12
COc1ccc(-c2ccc(C#N)c(SCC(=O)Nc3sc4c(c3C#N)CCC4)n2)cc1OC	9	8	4	0	.	.	.
O=C(NCc1ccc(Cl)cc1)C1CCCN(C(=O)c2ccc(Cl)cc2)C1 (configuration not stated)	4	0	66*	-2	34	-2	-11
COc1ccc(N2CC(C(=O)Nc3ccc(S(=O)(=O)N4CCCCC4)cc3)CC2=O)cc1 (configuration not stated)	0	8	75*	-1	56*	1	0
CC1(C(=O)Nc2cccc3ncccc23)CCN1C(=O)Cc1ccc(-c2ccccc2)cc1 (configuration not stated)	7	-1	69*	2	35	-2	-6
CC(C)C[C@@H](CN1CCC[C@@H]1CN1C(=S)NC[C@@H]1Cc1ccc(O)cc1)N1C[C@H](Cc2ccccc2)N(CCc2ccccc2)C1=S	.	-5	47*	.	6	-1	-7
O=C(CNc1ccccc1N1CCCC1=O)Nc1cc(C(F)(F)F)ccc1-n1cncn1	1	5	1	1	.	.	.
SMILES	MC4R antag cAMP	HTR2A ag	EBI2 block	MC4R barr agon	EBI2 antag conf	EBI2 agonist	bGal counter
O=C(Nc1ccc(Cl)cc1)OCc1ccccn1	3	-2	3	-1	.	.	.
O=C(C(=O)N1CCC(Cc2ccccc2)CC1)c1ccccc1Br	.	-2	12	.	.	.	.
COc1cc(/C=C(\C#N)C(=O)NC2CCCCC2C)ccc1OS(=O)(=O)c1ccc(C)cc1 (configuration not stated)	16	-3	62*	-1	69*	1	-3
COCCCn1c(SCc2ccccc2)nc2cc(OC)c(OC)cc2c1=N	-11	-8	54*	3	48	-1	-2
O=C(c1ccc(Cl)cc1)C1CCN(C(=O)c2ccc(F)cc2)CC1	3	0	49*	-1	14	1	7
CCCn1c(=S)[nH]c2cc(Cl)ccc21	12	0	-1	-1	.	.	.
COc1ccc(OCC(=O)N/N=C2\CCc3ccccc32)cc1	-3	-5	8	-2	.	.	.
C[C@@H]1[C@@H](Sc2ccccc2)CC(=O)O[C@@H]1c1ccc(-c2ccccc2)cc1	11	1	10	-1	.	.	.
NNC(=S)NC1CC2CC1C1C=CCC21 (configuration not stated)	22	-4	3	4	.	.	.
COc1cccc(CN2CCNC(=O)C2CC(=O)NC2CCCC2)c1OC (configuration not stated)	-2	1	-5	-3	.	.	.
S=C(NCC1CCCO1)N1CCN(c2nc(-c3ccccc3)cs2)CC1 (configuration not stated)	-3	-6	40*	0	22	-1	-8
COC(=O)c1ccc2nc(-c3ccc(C#N)cc3)c(Cc3ccsc3)n2c1	.	2	63*	.	52*	-1	-17
CC(=O)C1CCC2C3CCC4CC(=O)CCC4(C)C3C=CC12C (configuration not stated)	7	-3	7	2	.	.	.
Cc1cc(O)c(-c2cc(C(=O)NCc3ccc4c(c3)OCO4)[nH]n2)cc1C	2	-3	2	1	.	.	.
CCCn1cc(NC(=O)c2cc(-c3ccccc3)on2)cn1	1	-4	-4	3	.	.	.
O=C(Nc1cccnc1)C1Cc2c(-c3ccco3)ccnc2O1 (configuration not stated)	2	1	-26	0	.	.	.
COc1ccc(-c2cc(C(=O)N3CCN(S(=O)(=O)c4ccccc4)CC3)[nH]n2)cc1	8	3	48*	0	27	0	9
Nc1nc(N2CCCCC2)c(C=O)c(N2CCCCC2)n1	28	-3	-8	1	.	.	.
CCOc1cc(/C=C(/C#N)c2nc3ccccc3[nH]2)ccc1Oc1ccc([N+](=O)[O-])cn1	-5	0	19	3	.	.	.

Assay outcomes (PubChem BioAssay)
